Shown are actives, neighbours in structure and some others; about 3.7% of the full set was active somewhere.
B2AR ag – human beta-2 adrenergic receptor agonism by FAP; response, % (concentration not given with the values); 0.43% of 340,000 active; P07550; AID 504454; Am2.2-beta2AR cells, FAP receptor internalization, flow cytometry;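 active = response above a set limit, near 3 SD of response in nonfluorescent compounds, cut at about 42% in these data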
MDM2 E3 inh – Mdm2 E3 ligase (human) inhibition; Q00987; cell-based MDM2 ubiquitination luciferase reporter, 2 h; 0 = plate control, 100 = twice control, blank-subtracted; signal enhancement, % at 5 µM; 0.11% of 210,000 active; AID 1230;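 active = signal enhancement of 30% or more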;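 also: luminescence tracks abundance of the self-degrading MDM2-luciferase fusion protein; higher signal means inhibition of MDM2 E3 ligase activity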
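Timing – 2 h compound exposure at 37 °C · Assay system – mammalian cells stably expressing self-ubiquitinating, self-degrading MDM2 E3–luciferase fusion · Amount – 2000 cells seeded into each well · Measure – % luminescence enhancement versus blank-corrected plate control mean · Measured by – SteadyLite luminescence, 15 min reagent step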
Mdm2-MdmX inh – disrupts the human Mdm2-MdmX interaction. SaOS-2 split-luciferase Mdm2/MdmX complementation, luminescence. 3% of 330,000 active. inhibition, % at 8 µM;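 active = inhibition of at least 50% at 8 µM in the primary screen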
Target sequence (O15151 whole entry, looked up): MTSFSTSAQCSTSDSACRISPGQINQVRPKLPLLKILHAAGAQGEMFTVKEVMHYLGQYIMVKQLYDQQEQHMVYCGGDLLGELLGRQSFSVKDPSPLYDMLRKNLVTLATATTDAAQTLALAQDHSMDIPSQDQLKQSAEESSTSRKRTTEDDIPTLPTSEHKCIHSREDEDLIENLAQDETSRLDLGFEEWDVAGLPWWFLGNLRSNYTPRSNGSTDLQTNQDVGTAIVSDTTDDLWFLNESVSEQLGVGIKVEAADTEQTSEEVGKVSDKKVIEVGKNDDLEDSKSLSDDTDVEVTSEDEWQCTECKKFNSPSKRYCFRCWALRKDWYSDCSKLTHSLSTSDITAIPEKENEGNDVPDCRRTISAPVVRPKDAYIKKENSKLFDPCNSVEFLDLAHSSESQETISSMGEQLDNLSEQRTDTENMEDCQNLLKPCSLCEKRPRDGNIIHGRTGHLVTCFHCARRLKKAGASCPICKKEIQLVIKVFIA
Target sequence (Q00987 whole entry, looked up): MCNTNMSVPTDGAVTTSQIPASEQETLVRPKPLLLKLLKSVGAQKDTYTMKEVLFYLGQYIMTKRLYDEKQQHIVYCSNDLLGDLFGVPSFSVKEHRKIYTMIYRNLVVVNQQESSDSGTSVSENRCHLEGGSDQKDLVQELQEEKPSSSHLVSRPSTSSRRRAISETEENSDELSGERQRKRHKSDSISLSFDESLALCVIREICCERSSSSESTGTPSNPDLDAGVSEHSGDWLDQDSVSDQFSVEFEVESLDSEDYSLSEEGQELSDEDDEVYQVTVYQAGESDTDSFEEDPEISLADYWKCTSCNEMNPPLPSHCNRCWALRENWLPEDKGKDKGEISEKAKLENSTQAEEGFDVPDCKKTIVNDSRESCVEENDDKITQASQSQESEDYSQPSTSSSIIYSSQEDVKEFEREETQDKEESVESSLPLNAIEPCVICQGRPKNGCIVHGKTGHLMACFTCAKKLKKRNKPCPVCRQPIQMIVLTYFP
Dynein cargo inh – dynein cargo transport inhibition; AID 1381; 0.47% of 220,000 active; 3617.4 mouse cells, GR-EGFP nuclear translocation imaging; test concentration mostly 20 µM; stimulated with dexamethasone, 1 µM; hits give low values; z-score, hits read low;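 active = plate z-score of nuclear minus cytoplasmic receptor signal below a set negative limit, without overly bright fluorescence or cell loss, cut at about -3.5 in these data, passing the limit was not always enough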;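 also: z-score of nuclear minus cytoplasmic ring GR-EGFP intensity difference per well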
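Buffer or medium: tetracycline-free induction medium containing charcoal-stripped FBS / Reagent: dexamethasone agonist, 1.0 µM final, for 30 min / Technique: automated 10x imaging of fixed Hoechst-stained cells / Times: induction 48 h, compound 1 h, agonist 30 min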
UPR CHOP act – activators of apoptotic arm of unfolded protein response (CHOP); CHO-CHOP luciferase reporter, UPR activation, luminescence; percent of tunicamycin response over DMSO baseline; activation, % at 10 µM; 0.34% of 330,000 active; AID 449763;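 active = at 10 µM dose, activation of 40% or more, normalized to positive control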;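 also: 100% = tunicamycin at 10 µg/mL and 0% = DMSO alone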
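Evaluation: % reporter activation, DMSO baseline versus tunicamycin full activation; System: CHO-CHOP luciferase reporter cell line; Input: 500 cells/well; Incubation: 6 h compound treatment, 37 °C; Measured by: Steady-Glo luciferase luminescence; Dosing: one dose, 10 µM in 0.5% DMSO; Buffer or medium: F12 medium, 10% FBS; Benchmarks: positive tunicamycin 10 µg/mL, negative DMSO alone.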
XBP1 UPR activ – activators of adaptive arm of unfolded protein response (XBP1). CHO-XBP1 luciferase reporter, IRE1-XBP1 UPR activation, luminescence; percent of tunicamycin response, DMSO as zero. activation, % at 20 µM. 0.33% of 330,000 active;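 active = versus positive control, 20 µM dose yields 30% or more activation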;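 also: 100% = tunicamycin at 10 µg/mL and 0% = DMSO only wells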
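assay system = CHO-XBP1 luciferase reporter cells | amount = 1000 cells/well | buffer or medium = F12 plus 10% FBS | compound dosing = single point, 20 µM final compound, 1% DMSO | incubation = 16-18 h cell attachment at 37 °C, then 6 h compound exposure | detection = Steady-Glo luminescence read | controls = tunicamycin 10 µg/mL and vehicle-only wells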
Mdm2 MdmX conf – human Mdm2/MdmX binding inhibition, confirmed | luminescent assay | shares compounds with Mdm2-MdmX inh | 55% of 10,000 active | inhibition, % at 8 µM; in the data active = inhibition above about 40%
Full FLuc ctr – inhibits full-length luciferase, flagging false Mdm2/MdmX hits; inhibition, % at 8 µM; 77% of 6,200 active; SaOS-2 full-length luciferase counterscreen, luminescence; shares compounds with Mdm2-MdmX inh; AID 504607;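 active = mean inhibition at 8 µM reaching about 37%, which flags the compound as non-specific, limit read from the data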;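 also: p53-null SaOS-2 cells with luciferase driven by a doxycycline-inducible promoter; compound on cells about two nights before reading with doxycycline added after day one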
* hit, by the source's call; . = no result shown.

SMILES	B2AR ag	MDM2 E3 inh	Mdm2-MdmX inh	Dynein cargo inh	UPR CHOP act	XBP1 UPR activ	Mdm2 MdmX conf	Full FLuc ctr
CCn1c(=O)cc(SCC(=O)N2CCC3(CC2)OCCO3)c2ccccc21	-2	-19	53*	1.4	1	-1	39	.
CCOC(=O)C1(c2ccccc2)CCN(CCC(=O)Nc2ccc(C(=O)OC)cc2)CC1	2	.	17	.	0	0	.	.
COc1ccc(-[n+]2c(-c3ccccc3)cc(-c3ccc(C)cc3)cc2-c2ccccc2)cc1	1	.	80*	.	32	-2	91*	49*
C#C[C@]1(O)CC[C@H]2[C@@H]3CCC4=Cc5nc6nc7ccccc7n6cc5C[C@]4(C)[C@H]3CC[C@@]21C	28	.	55*	.	22	2	2	.
CC(C)c1oc(=O)cc2c1[C@@H](O)[C@H]1OC(=O)[C@@]3(C)CC[C@@H](O)[C@@]2(C)C13 (some centres undefined)	84*	.	63*	1.5	2	1	61*	65*
C=CCn1c(O)c(C(C)=NCCCN(C)C)c(=O)[nH]c1=O	0	-15	15	0.18	-1	0	.	.
C[C@H]1CCC/C=C/C2C[C@H](O)CC2[C@H](O)/C=C/C(=O)O1 (some centres undefined)	36	.	100*	0.44	107*	14	99*	51*
Fc1cccc(CCNCc2ccccn2)c1	2	-15	16	-0.073	-2	-3	.	.
C[C@H]1CC[C@@H]2[C@@H](C)[C@H]3[C@H](C[C@H]4[C@@H]5CC=C6C[C@@H](O[C@@H]7O[C@H](CO)[C@H](O)[C@H](O[C@@H]8O[C@H](CO)[C@@H](O)[C@H](O)[C@H]8O)[C@H]7O[C@@H]7O[C@@H](C)[C@H](O)[C@@H](O)[C@H]7O)CC[C@]6(C)[C@H]5CC[C@]34C)N2C1	7	-2	60*	-7.3	0	2	-11	.
COC(=O)C1=C(c2c(C)noc2C)C[C@@H]2CC[C@H]1N2C(=O)N1CCCC1	10	.	-10	.	1	-1	.	.
COC(=O)c1ccc(NC(=O)CSc2nc3ccc(N4C(=O)C5C6C=CC(C6)C5C4=O)cc3s2)cc1 (centres undefined)	24	-7	69*	-0.25	7	-1	23	.
CC/C(=N\NC(=S)Nc1ccccc1)c1c(O)[nH]c(=O)[nH]c1=O	1	.	-2	-0.34	1	1	.	.
N#Cc1cn(C2OC(CO)C(O)C2O)c2ncnc(N)c12 (centres undefined)	-13	.	.	.	.	.	.	.
COC(=O)c1cn(C(=O)c2cccc3ccccc23)c2ccccc12	8	-4	64*	0.034	-1	1	56*	53*
COc1cc2c(cc1OC)CN(c1ccc([N+](=O)[O-])c(C(F)(F)F)c1)CC2	3	-15	59*	-1.8	5	-1	-2	.
CC1(C)CCCN1CCC(C(N)=O)(c1ccccc1)c1ccccc1	-10	.	.	.	.	.	.	.
CCN(CC)C(=O)Cn1cc(/C=C2\C(=O)NC(=O)N(c3ccccc3F)C2=O)c2ccccc21	27	.	-14	.	21	-2	.	.
CC(C)=CCN1CC[C@@]2(C)c3cc(O)ccc3C[C@@H]1C2C (some centres undefined)	-2	.	19	.	-1	-1	.	.
COC(=O)C1CN(C#N)N(c2ccc(Cl)cc2)C12c1ccccc1-c1ccccc12 (centres undefined)	40	-36	95*	-3.9	-10	-7	24	.
C[C@]12CC[C@H](O)C[C@H]1CC[C@@H]1[C@@H]2C[C@@H](O)[C@]2(C)[C@@H](C3=CC(=O)OC3)CC[C@]12O	3	.	73*	.	2	-8	73*	34
COC(=O)C1=C(c2c(C)noc2C)C[C@@H]2CC[C@H]1N2C(=O)NCCOc1ccccc1	-2	.	7	.	-1	-1	.	.
O=C1C(=O)c2ccccc2-c2ccccc21	103*	-11	99*	-2.1	-5	-12	100*	0
Cc1ccc(C(=O)N[C@@H](C)CN2C3=NC[C@@H](Cc4ccccc4)N3C[C@H]2Cc2ccc(O)cc2)cc1Br	.	.	69*	0.28	-1	6	33	.
O=C(COc1ccc(Cl)cc1)N(c1ccc(Cl)cc1)C1CN2CCC1CC2 (centres undefined)	-2	-9	51*	-0.2	0	10	39	75*
Clc1ccc2c(c1)C(OC1CN3CCC1CC3)c1ccccc1CS2 (centres undefined)	23	19	64*	0.98	1	1	39	61*
SMILES	B2AR ag	MDM2 E3 inh	Mdm2-MdmX inh	Dynein cargo inh	UPR CHOP act	XBP1 UPR activ	Mdm2 MdmX conf	Full FLuc ctr
Oc1c(Br)cc(-c2ccccc2)cc1Br	13	.	.	.	.	.	.	.
OC1(CN2CCOCC2)C2CC3CC(C2)CC1C3 (centres undefined)	-9	1	1	0.094	-1	-3	.	.
COc1cc(C2c3cc4c(cc3CC3COC(=O)C32)OCO4)cc(OC)c1OC (centres undefined)	20	.	61*	.	-3	14	54*	98*
O=C1CC(N2CCC(n3c(=O)[nH]c4ccccc43)CC2)C(=O)N1c1ccc(F)cc1 (centres undefined)	1	-21	-1	-0.85	-2	2	.	.
CC1CCCCC12C(=O)NC(=O)NC2=O (centres undefined)	3	.	.	.	.	.	.	.
CCCCCCCCn1sccc1=O	35	.	80*	.	-6	-7	-2	.
CCn1nc(-c2ccccc2)nc2c(=O)n(C)c(=O)nc1-2	69*	-5	74*	-2.2	-7	-10	73*	23

Compound activity: PubChem BioAssay, several laboratories
